From ChEMBL document CHEMBL3526053, “Species-dependent uptake of glycylsarcosine but not oseltamivir in Pichia pastoris expressing the rat, mouse, and human intestinal peptide transporter PEPT1” (Drug Metab Dispos, 2012)

Experiments:
Format in all cases: ADME
[1] = target: T1, Solute carrier family 15 member 1 (Mus musculus, UniProt Q9JIP7); assay: Drug uptake in Pichia pastoris GS115 expressing mouse recombinant PEPT1 at 5 uM after 30s by dual-channel liquid scintillation counting analysis in presence of cephradine relative to control; conditions: 0.5 min
T1 sequence (Q9JIP7 whole entry): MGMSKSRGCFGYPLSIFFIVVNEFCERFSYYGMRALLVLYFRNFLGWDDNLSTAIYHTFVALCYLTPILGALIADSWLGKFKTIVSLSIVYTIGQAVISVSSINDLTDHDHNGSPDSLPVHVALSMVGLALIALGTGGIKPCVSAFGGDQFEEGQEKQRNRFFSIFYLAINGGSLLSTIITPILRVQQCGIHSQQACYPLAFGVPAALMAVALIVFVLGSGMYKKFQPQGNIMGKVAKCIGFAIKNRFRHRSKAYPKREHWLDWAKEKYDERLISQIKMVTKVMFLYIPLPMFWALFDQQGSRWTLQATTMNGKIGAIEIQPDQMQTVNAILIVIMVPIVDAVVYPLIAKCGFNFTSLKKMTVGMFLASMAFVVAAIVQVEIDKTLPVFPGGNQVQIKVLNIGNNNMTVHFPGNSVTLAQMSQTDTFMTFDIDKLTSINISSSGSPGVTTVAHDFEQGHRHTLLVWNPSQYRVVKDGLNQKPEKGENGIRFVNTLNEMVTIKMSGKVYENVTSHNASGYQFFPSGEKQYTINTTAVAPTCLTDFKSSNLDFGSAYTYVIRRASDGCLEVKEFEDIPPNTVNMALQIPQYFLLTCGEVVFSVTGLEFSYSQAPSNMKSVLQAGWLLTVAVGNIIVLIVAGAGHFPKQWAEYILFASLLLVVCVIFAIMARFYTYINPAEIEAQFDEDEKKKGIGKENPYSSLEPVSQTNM
In short: (§1)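 [3H]GlySar 5.0 µM final, 30-s uptake at 24°C in 100 mM potassium phosphate pH 6.5, with or without a potential inhibitor at 10 mM. Cells are methanol-induced transformants. Values are vector-subtracted and expressed as percent of buffer control. Mean ± SE (n=3). ANOVA with Dunnett's test.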

[2] = target: T2, Solute carrier family 15 member 1 (Homo sapiens, UniProt P46059); assay: Drug uptake in Pichia pastoris GS115 expressing human recombinant PEPT1 at 5 uM after 30s by dual-channel liquid scintillation counting analysis in presence of cefadroxil relative to control; conditions: 0.5 min; in short: as §1
T2 sequence (P46059 whole entry): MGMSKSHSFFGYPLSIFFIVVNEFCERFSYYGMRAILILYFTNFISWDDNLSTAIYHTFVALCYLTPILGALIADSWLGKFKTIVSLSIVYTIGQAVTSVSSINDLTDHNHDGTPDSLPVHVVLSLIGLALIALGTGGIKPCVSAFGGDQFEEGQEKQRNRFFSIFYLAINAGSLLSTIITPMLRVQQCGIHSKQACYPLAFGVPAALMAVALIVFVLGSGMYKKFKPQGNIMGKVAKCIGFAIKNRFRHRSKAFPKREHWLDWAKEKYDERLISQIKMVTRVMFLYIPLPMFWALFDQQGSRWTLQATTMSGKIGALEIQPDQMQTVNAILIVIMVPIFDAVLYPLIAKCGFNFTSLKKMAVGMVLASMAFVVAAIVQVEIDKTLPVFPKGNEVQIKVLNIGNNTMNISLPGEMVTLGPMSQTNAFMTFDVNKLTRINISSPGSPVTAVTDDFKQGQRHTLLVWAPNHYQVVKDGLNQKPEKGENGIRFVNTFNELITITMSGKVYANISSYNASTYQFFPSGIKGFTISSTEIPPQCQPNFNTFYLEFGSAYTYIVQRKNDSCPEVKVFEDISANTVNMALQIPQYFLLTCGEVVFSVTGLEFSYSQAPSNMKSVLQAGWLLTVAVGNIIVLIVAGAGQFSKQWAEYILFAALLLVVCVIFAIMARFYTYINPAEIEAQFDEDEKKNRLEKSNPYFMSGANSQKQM

[3] = target: T2, Solute carrier family 15 member 1; assay: Drug uptake in Pichia pastoris GS115 expressing human recombinant PEPT1 at 5 uM after 30s by dual-channel liquid scintillation counting analysis in presence of TEA relative to control; conditions: 0.5 min; in short: as §1
[4] = target: T1, Solute carrier family 15 member 1; assay: Drug uptake in Pichia pastoris GS115 expressing mouse recombinant PEPT1 at 5 uM after 30s by dual-channel liquid scintillation counting analysis in presence of cephalothin relative to control; conditions: 0.5 min; in short: as §1
[5] = target: T3, Solute carrier family 15 member 1 (Rattus norvegicus, UniProt P51574); assay: Drug uptake in Pichia pastoris GS115 expressing rat recombinant PEPT1 at 5 uM after 30s by dual-channel liquid scintillation counting analysis relative to control; conditions: 0.5 min
T3 sequence (P51574 whole entry): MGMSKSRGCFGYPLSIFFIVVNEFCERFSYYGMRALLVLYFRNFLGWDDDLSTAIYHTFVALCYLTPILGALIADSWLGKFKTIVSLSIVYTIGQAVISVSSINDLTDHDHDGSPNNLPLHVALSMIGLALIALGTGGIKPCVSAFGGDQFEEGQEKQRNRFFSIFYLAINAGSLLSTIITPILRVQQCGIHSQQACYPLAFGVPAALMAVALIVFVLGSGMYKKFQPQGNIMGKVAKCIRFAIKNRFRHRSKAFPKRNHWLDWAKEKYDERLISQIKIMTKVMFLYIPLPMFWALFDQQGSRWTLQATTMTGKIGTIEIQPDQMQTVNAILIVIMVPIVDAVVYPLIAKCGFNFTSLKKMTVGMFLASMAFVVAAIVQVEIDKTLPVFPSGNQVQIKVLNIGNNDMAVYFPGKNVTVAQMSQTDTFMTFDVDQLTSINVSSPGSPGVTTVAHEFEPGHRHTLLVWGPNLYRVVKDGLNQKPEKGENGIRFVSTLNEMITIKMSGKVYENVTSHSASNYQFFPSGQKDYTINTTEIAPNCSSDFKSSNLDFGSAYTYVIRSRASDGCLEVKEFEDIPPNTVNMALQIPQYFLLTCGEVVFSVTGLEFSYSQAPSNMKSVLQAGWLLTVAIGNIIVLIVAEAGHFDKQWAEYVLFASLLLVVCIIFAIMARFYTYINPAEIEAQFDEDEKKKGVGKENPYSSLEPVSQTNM
In short: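 Rat PEPT1 and vector-only (pPIC3.5K) GS115 yeast, methanol-induced 20-24 hr. Cells were washed and concentrated tenfold in 100 mM phosphate buffer pH 6.5. [3H]GlySar or [14C]oseltamivir final 5.0 µM, 24°C, 30 sec and 5 min. Nonspecific binding was measured at 0°C and zero time. Uptake is given as pmol/OD600 by scintillation counting. Mean ± SE, n=6.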

[6] = target: T2, Solute carrier family 15 member 1; assay: Drug uptake in Pichia pastoris GS115 expressing human recombinant PEPT1 at 5 uM after 30s by dual-channel liquid scintillation counting analysis in presence of cephalothin relative to control; conditions: 0.5 min; in short: as §1
[7] = target: T3, Solute carrier family 15 member 1; assay: Drug uptake in Pichia pastoris GS115 expressing rat recombinant PEPT1 at 5 uM after 30s by dual-channel liquid scintillation counting analysis in presence of cefadroxil relative to control; conditions: in vivo, 0.5 min; in short: as §1
[8] = target: T1, Solute carrier family 15 member 1; assay: Drug uptake in Pichia pastoris GS115 expressing mouse recombinant PEPT1 at 5 uM after 30s by dual-channel liquid scintillation counting analysis in presence of cefadroxil relative to control; conditions: 0.5 min; in short: as §1

Drug uptake [1]: 9.8%
Drug uptake [2]: 6.4%
Drug uptake [3]: 113%
Drug uptake [4]: 85%
Drug uptake [5]: 100%
Drug uptake [6]: 84.8%
Drug uptake [7]: 23.1%
Drug uptake [8]: 16.7%
SMILES: [3H]C(C(=O)O)N(C)C(=O)CN (stereo not drawn)
